Experimental data from different studies.
Each line is one published result; the experiments were not run side by side.
Target: Mitogen-activated protein kinase kinase kinase 20 (MAP3K20, Homo sapiens, UniProt Q9NYL2)

Nc1ncc(-c2nc(N3CCOCC3)nc(N3CCOCC3)n2)c(C(F)F)n1 gave a remaining binding of 80% (binding; competition with immobilised ligand; 10 µM).
For O=c1[nH]c2ccccc2n1C1CCN(Cc2ccc(-c3[nH]c4cc5ncnc5cc4nc3-c3ccccc3)cc2)CC1, the remaining signal was 106% (cell-free assay; 0.5 µM).
With Cn1cc(-c2cccc(N3CCc4c(sc5c4CC(C)(C)C5)C3=O)c2CO)cc(Nc2ccncn2)c1=O the inhibition was -1% (enzyme activity; inhibitor; 1 µM).
With COc1cc(Nc2ncc(F)c(Nc3ccc4c(n3)NC(=O)C(C)(C)O4)n2)cc(OC)c1OC the inhibition was 44% (binding; 10 µM).
For Cn1cncc1[C@](O)(COc1ccc(C#N)cc1-c1ccc(OC(F)(F)F)cc1)c1ccc(C#N)cc1, the remaining binding was 100% (cell-free assay; competition with immobilised ligand; 1 µM).
With COc1ncccc1-c1cnn2ccc(N3CCN(C(=O)OC(C)C)CC3)nc12 the remaining binding was 78% (binding; competition with immobilised ligand; 1 µM).
For Cn1cc(-c2cc(F)cc(N3CCn4c(cc5c4CCCC5)C3=O)c2CO)cc(Nc2ccc(N3CCN(C4COC4)CC3)cn2)c1=O, the inhibition was -3% (enzyme activity; inhibitor; 0.1 µM).
Cc1ccc(C(=O)Nc2ccc(CN3CCN(C)CC3)c(C(F)(F)F)c2)cc1C#Cc1cnc2cccnn12 gave a ΔTm of 15 °C (thermal stability; DSF; 10 µM).
For CC(C)(C)c1cc(C=C(C#N)C#N)cc(Br)c1O, the remaining activity was 91.2% (enzyme activity; inhibitor; 0.5 µM).
The remaining binding of Cc1nn(C)cc1-c1nc2c(N3CCN(Cc4ccc(Cl)cc4)CC3)c(Cl)cnc2[nH]1 is reported as 71% (binding; competition with immobilised ligand; 1 µM).
